Results reported in BindingDB's records for doi:10.1021/acs.jmedchem.8b01402 (University of Bristol, 2019).

Molecular target: Transcriptional enhancer factor TEF-1 (Homo sapiens, UniProt P28347)
Assay: Inhibition of NL-tagged YAP (unknown origin) interaction with myc-tagged human TEAD1 preincubated for 1 hr followed by NL-tagged YAP addition by NanoGlo assay
Procedure, shortened: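 Myc-TEAD1 from transfected HeLa lysate was captured with anti-myc antibody on protein-G-coated 96-well plates. Wells were pretreated with compound in PBS for 1 h at 4 °C, then co-incubated with lysate from HeLa cells expressing YAP–nanoluciferase. After four PBS washes, bound YAP–NL was read with NanoGlo.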

Chain of Transcriptional enhancer factor TEF-1 (P28347 whole entry): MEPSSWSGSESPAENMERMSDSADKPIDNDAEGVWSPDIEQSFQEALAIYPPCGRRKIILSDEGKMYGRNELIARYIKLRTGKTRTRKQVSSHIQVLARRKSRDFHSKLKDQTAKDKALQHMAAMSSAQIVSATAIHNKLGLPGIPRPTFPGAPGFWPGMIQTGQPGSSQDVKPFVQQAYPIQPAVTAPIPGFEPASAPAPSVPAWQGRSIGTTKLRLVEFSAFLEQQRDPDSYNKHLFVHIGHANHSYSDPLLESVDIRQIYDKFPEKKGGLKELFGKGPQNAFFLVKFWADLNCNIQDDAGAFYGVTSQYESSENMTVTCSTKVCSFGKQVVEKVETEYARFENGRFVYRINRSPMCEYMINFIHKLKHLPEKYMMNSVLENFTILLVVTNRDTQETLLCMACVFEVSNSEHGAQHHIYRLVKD

IC50: 48 µM
Compound: Cc1ccc2c(c1)c1c3n2CCN(C[C@H](O)CN2CCN(C(=O)c4ccco4)CC2)[C@@H]3CCC1
